Assay results from ChEMBL document CHEMBL2062474, “Discovery and preliminary SAR of bisbenzylisoquinoline alkaloids as inducers of C/EBPα” (Bioorg Med Chem, 2012).

How the values were obtained:
U-937 [1] = experiment: Cytotoxicity against human U937 cells after 24 hrs by alamar blue assay; assay type: cell-based; settings: U-937, 24 h
Procedure, shortened: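 U937 cells exposed to test sample for 24 h in 384-well format. Toxicity read by Alamar Blue fluorescence and expressed as growth relative to untreated U937 cells. Value is the concentration giving 50% growth inhibition, from multiple 2-fold doses tested in triplicate.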

[2] = Cytotoxicity against human U937 cells assessed as cell growth at 12 uM after 24 hrs by alamar blue assay; assay type: cell-based, U-937; settings: read-out: Activity
Procedure, shortened: (§1)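 U937 cells engineered with a multimerized C/EBPα binding site driving luciferase were incubated with compound in 384-well format, in triplicate, at multiple 2-fold doses. Toxicity was read by Alamar Blue fluorescence. Growth is expressed relative to untreated U937 cells.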

U-937 [3] = experiment: Induction of rat C/EBPalpha expression transfected in human U937 cells after 24 hrs by luciferase reporter gene assay relative to ATRA; assay type: functional
Procedure, shortened: (§2)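 Engineered U937 line (4X C/EBPα binding site driving a luciferase reporter) incubated 24 h with or without sample in 384-well plates, in triplicate, across multiple 2-fold doses. Luminescence was read after adding Britelite reagent. ATRA ran on each plate as positive control. Fold induction was normalized to ATRA induction.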

U-937 [4] = experiment: Induction of rat C/EBPalpha expression transfected in human U937 cells at 12 uM after 24 hrs by luciferase reporter gene assay relative to ATRA; assay type: functional; procedure, shortened: as §2
[5] = Cytotoxicity against human U937 cells assessed as cell growth at 25 uM after 24 hrs by alamar blue assay; assay type: cell-based, U-937; settings: read-out: Activity; procedure, shortened: as §1
U-937 [6] = experiment: Induction of rat C/EBPalpha expression transfected in human U937 cells at 25 uM after 24 hrs by luciferase reporter gene assay relative to ATRA; assay type: functional; procedure, shortened: as §2
U-937 [7] = experiment: Induction of rat C/EBPalpha expression transfected in human U937 cells after 24 hrs by luciferase reporter gene assay relative to control; assay type: functional
Procedure, shortened: (§3)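 U937 cells carry a luciferase reporter driven by a multimerized C/EBPα binding site (U937 4X C/EBPα). Cells incubated 24 h with or without test sample in 384-well plates, then luciferase read by luminescence. ATRA included on each plate as positive control, and fold induction normalized to ATRA. Multiple 2-fold doses tested in triplicate.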

HL-60 = experiment: Induction of rat C/EBPalpha expression transfected in human HL60 cells after 24 hrs by luciferase reporter gene assay relative to control; assay type: functional
U-937 [8] = experiment: Induction of rat C/EBPalpha expression transfected in human U937 cells at 0.78 uM after 24 hrs by luciferase reporter gene assay relative to ATRA; assay type: functional; procedure, shortened: as §3
[9] = Cytotoxicity against human U937 cells assessed as cell growth at 0.78 uM after 24 hrs by alamar blue assay; assay type: cell-based, U-937; settings: read-out: Activity
Procedure, shortened: (§4)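 U937 cells incubated 24 h with test sample in multiple 2-fold doses, tested in triplicate, in 384-well format. Cell growth read by Alamar Blue fluorescence relative to untreated U937 cells. Value is growth at the concentration giving maximum C/EBPα fold induction.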

U-937 [10] = experiment: Induction of rat C/EBPalpha expression transfected in human U937 cells at 50 uM after 24 hrs by luciferase reporter gene assay relative to ATRA; assay type: functional; procedure, shortened: as §2
[11] = Cytotoxicity against human U937 cells assessed as cell growth at 50 uM after 24 hrs by alamar blue assay; assay type: cell-based, U-937; settings: read-out: Activity; procedure, shortened: as §1
[12] = Cytotoxicity against human U937 cells assessed as cell growth at 3.1 uM after 24 hrs by alamar blue assay; assay type: cell-based, U-937; settings: read-out: Activity; procedure, shortened: as §4
U-937 [13] = experiment: Induction of rat C/EBPalpha expression transfected in human U937 cells at 3.1 uM after 24 hrs by luciferase reporter gene assay relative to ATRA; assay type: functional; procedure, shortened: as §3
U-937 [14] = experiment: Induction of rat C/EBPalpha expression transfected in human U937 cells at 6.2 uM after 24 hrs by luciferase reporter gene assay relative to ATRA; assay type: functional; procedure, shortened: as §3
[15] = Cytotoxicity against human U937 cells assessed as cell growth at 6.2 uM after 24 hrs by alamar blue assay; assay type: cell-based, U-937; settings: read-out: Activity; procedure, shortened: as §4

## COc1ccc2cc1-c1cc(ccc1O)C[C@H]1c3cc4c(cc3CCN1C)Oc1c(OC)cc3c(c1O4)[C@H](C2)N(C)CC3 [TILIACORININE]
U-937 [1]
  IC50: 25 µM
[2]
  viability at 24 h, 12 µM: 63%
U-937 [3]
  MED: 12 µM
U-937 [4]
  fold change (FC): 1.9

## COc1ccc2cc1Oc1ccc(cc1)C[C@H]1c3c(cc4c(c3Oc3cc5c(cc3OC)CCN(C)[C@@H]5C2)OCO4)CCN1C [CEPHARANTHINE]
U-937 [1]
  IC50: > 50 µM
[2]
  viability at 24 h, 12 µM: 87%
U-937 [3]
  MED: 12 µM
U-937 [4]
  fold change (FC): 1

## COc1ccc2cc1Oc1ccc(cc1)C[C@@H]1c3cc(c(OC)cc3CCN1C)Oc1c(OC)c(OC)cc3c1[C@H](C2)N(C)CC3 [ISOTETRANDRINE]
U-937 [1]
  IC50: > 50 µM
[5]
  viability at 24 h, 25 µM: 69%
U-937 [6]
  fold change (FC): 1.2
U-937 [3]
  MED: 12 µM

## CC1=C(/C=C/C(C)=C/C=C/C(C)=C/C(=O)O)C(C)(C)CCC1 [TRETINOIN]
U-937 [7]
  fold change (FC): 2
HL-60
  fold change (FC): 2

## COc1ccc(C[C@H]2c3cc(OC)c(OC)c(OC)c3CC[N+]2(C)C)cc1Oc1ccc(C[C@H]2c3cc(OC)c4c(c3CCN2C)OCO4)cc1.[Cl-] [THALISTYLINE]
U-937 [1]
  IC50: > 50 µM
U-937 [8]
  fold change (FC): 0.9
[9]
  viability at 24 h, 0.78 µM: 133%
U-937 [3]
  MED: >50 µM

## COC1=CC2=C3[C@H](Cc4cc5c(c(c4)Oc4ccc(cc4)C[C@H]4c6cc7c(cc6CCN4C)OC[C@@]3(O7)C1=O)OCO5)N(C)CC2 [REPANDULINE]
U-937 [1]
  IC50: > 50 µM
U-937 [10]
  fold change (FC): 1.5
U-937 [3]
  MED: 50 µM
[11]
  viability at 24 h, 50 µM: 67%

## COc1ccc2cc1Oc1ccc(cc1)C[C@H]1c3c(cc(OC)c(O)c3Oc3cc4c(cc3OC)CCN(C)[C@@H]4C2)CCN1C [HOMOAROMOLINE]
U-937 [1]
  IC50: > 50 µM
U-937 [10]
  fold change (FC): 1.9
U-937 [3]
  MED: 3.1 µM
[11]
  viability at 24 h, 50 µM: 80%

## COc1cc2c3c(O)c1OCc1ccc(cc1)C[C@@H]1c4c(cc(OC)c(OC)c4Oc4ccc(cc4)CC3=NCC2)CCN1C [CISSAMPAREINE]
U-937 [1]
  IC50: > 50 µM
[12]
  viability at 24 h, 3.1 µM: 78%
U-937 [3]
  MED: >50 µM
U-937 [13]
  fold change (FC): 0.5

## COc1ccc2cc1Oc1ccc(cc1)C[C@H]1c3cc(c(OC)cc3CCN1C)Oc1c(OC)c(OC)cc3c1[C@H](C2)N(C)CC3 [FANCHININ]
U-937 [1]
  IC50: > 50 µM
[5]
  viability at 24 h, 25 µM: 69%
U-937 [6]
  fold change (FC): 0.9
U-937 [3]
  MED: >50 µM

## COc1cc2c(cc1O)[C@H]1Cc3c(cc(OC)c(OC)c3Oc3cc4c(cc3OC)CCN(C)[C@@H]4Cc3ccc(O)cc3)[C@@H](C2)N1C [HERVELINE O]
U-937 [1]
  IC50: > 50 µM
[5]
  viability at 24 h, 25 µM: 108%
U-937 [6]
  fold change (FC): 0.46
U-937 [3]
  MED: >50 µM

## COc1cc2c3cc1Oc1c(OC)c(OC)cc4c1[C@H](Cc1cc5c(c(c1)Oc1ccc(cc1)C[C@@H]3N(C)CC2)OCO5)N(C)CC4 [TENUIPINE]
U-937 [1]
  IC50: > 50 µM
[5]
  viability at 24 h, 25 µM: 105%
U-937 [6]
  fold change (FC): 1.4
U-937 [3]
  MED: 25 µM

## COc1ccc2cc1Oc1ccc(cc1)CC1=NCCc3cc(OC)c(OC)c(c31)Oc1cc3c(cc1OC)CCN(C)[C@@H]3C2 [EPISTEPHANINE]
U-937 [1]
  IC50: > 50 µM
U-937 [14]
  fold change (FC): 0.9
[15]
  viability at 24 h, 6.2 µM: 99%
U-937 [3]
  MED: >50 µM

## COc1cc2c3cc1Oc1c(OC)c(OC)cc4c1[C@H](Cc1ccc(O)c(c1)-c1cc(ccc1OC)C[C@H]3N(C)CC2)N(C)CC4 [FUNIFERINE]
U-937 [1]
  IC50: > 50 µM
U-937 [10]
  fold change (FC): 2.2
U-937 [3]
  MED: 12 µM
[11]
  viability at 24 h, 50 µM: 94%

## COc1cc2c(cc1Oc1ccc(OC)c3c1C[C@H]1c4c(cc(OC)c(OC)c4-3)CCN1C)C[C@H]1c3c(cc(OC)c(OC)c3-2)CCN1C
U-937 [1]
  IC50: > 50 µM
[5]
  viability at 24 h, 25 µM: 61%
U-937 [6]
  fold change (FC): 0.9
U-937 [3]
  MED: >50 µM

## COc1cc2c3cc1Oc1cc(ccc1O)C[C@@H]1c4c(cc(OC)c(O)c4Oc4cccc(c4)C[C@H]3N(C)CC2)CCN1C [CHONDODENDRINE]
U-937 [1]
  IC50: > 50 µM
U-937 [6]
  fold change (FC): 1.9
U-937 [3]
  MED: 12 µM

## COc1ccc2cc1Oc1ccc(cc1)C[C@@H]1c3c(cc(OC)c4c3Oc3cc5c(cc3O4)CCN[C@@H]5C2)CCN1C [TELOBINE]
U-937 [1]
  IC50: 12 µM
[12]
  viability at 24 h, 3.1 µM: 82%
U-937 [3]
  MED: 1.5 µM
U-937 [13]
  fold change (FC): 1.9

## COc1cc2c3cc1Oc1c(O)c(OC)cc4c1[C@@H](Cc1ccc(O)c(c1)Oc1ccc(cc1)C[C@@H]3N(C)CC2)N(C)CC4 [OBAMEGINE]
U-937 [1]
  IC50: 25 µM
[2]
  viability at 24 h, 12 µM: 89%
U-937 [3]
  MED: 3 µM
U-937 [4]
  fold change (FC): 2.6

## COc1ccc(CC2c3cc(OC)c(OC)cc3CCN2C)cc1OC (stereo unspecified) [LAUDANOSINE]
U-937 [6]
  fold change (FC): 0
U-937 [3]
  MED: >50 µM

## COc1cc2c3c4c1Oc1cc5c(cc1O4)[C@@H](Cc1ccc(O)c(c1)Oc1ccc(cc1)C[C@@H]3N(C)CC2)N(C)CC5 [TRIGILLETINE]
U-937 [1]
  IC50: 50 µM
[12]
  viability at 24 h, 3.1 µM: 108%
U-937 [3]
  MED: >50 µM
U-937 [13]
  fold change (FC): 0.8

## COc1ccc2cc1Oc1ccc(cc1)C[C@H]1NCCc3cc(OC)c(cc31)Oc1c(O)c(OC)cc3c1CCN(C)[C@@H]3C2 [NORPANURENSINE]
U-937 [1]
  IC50: > 50 µM
U-937 [10]
  fold change (FC): 2.5
U-937 [3]
  MED: 12 µM
[11]
  viability at 24 h, 50 µM: 113%

## COc1ccc(C[C@H]2c3cc(OC)c(OC)c(OC)c3CC[N+]2(C)C)cc1Oc1ccc(C[C@H]2c3cc4c(c(OC)c3CC[N+]2(C)C)OCO4)cc1.[I-].[I-] [THALISTYLINE DIMETHOIODIDE]
U-937 [1]
  IC50: > 50 µM
[12]
  viability at 24 h, 3.1 µM: 116%
U-937 [3]
  MED: >50 µM
U-937 [13]
  fold change (FC): 0.4

## COc1cc2c3cc1Oc1c(OC)c(OC)cc4c1[C@@H](Cc1ccc(O)c(c1)Oc1ccc(cc1)C[C@@H]3N(C)CC2)N(C)CC4 [BERBAMINE]
U-937 [1]
  IC50: > 50 µM
U-937 [10]
  fold change (FC): 1.2
U-937 [3]
  MED: 25 µM
[11]
  viability at 24 h, 50 µM: 70%

## COc1ccc2cc1Oc1ccc(cc1)C[C@H]1c3cc(c(OC)cc3CCN1C)Oc1c(O)c(OC)cc3c1[C@H](C2)N(C)CC3 [FANGCHINOLINE]
U-937 [1]
  IC50: > 50 µM
U-937 [10]
  fold change (FC): 2
U-937 [3]
  MED: 25 µM
[11]
  viability at 24 h, 50 µM: 102%

## COc1ccc2cc1Oc1ccc(cc1)C[C@@H]1c3cc(c(OC)cc3CCN1C)Oc1c(OC)c(OC)cc3c1[C@@H](C2)N(C)CC3 [PHAEANTHINE]
U-937 [1]
  IC50: 50 µM
[2]
  viability at 24 h, 12 µM: 104%
U-937 [3]
  MED: >50 µM
U-937 [4]
  fold change (FC): 0.75
